Data taken from ChEMBL document CHEMBL4390647, “Efficient click chemistry towards novel 1H-1,2,3-triazole-tethered 4H-chromene-d-glucose conjugates: Design, synthesis and evaluation of in vitro antibacterial, MRSA and antifungal activities” (Eur J Med Chem, 2019).
In brackets after ≈: the same amount, converted by molar mass.

What was measured:
Bacillus subtilis = assay: Antibacterial activity against Bacillus subtilis ATCC 11774 after 18 to 20 hrs by microbroth dilution method; type: functional
Summary of the method: (§1)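 Inoculum from a 4–6-h broth adjusted to 0.5 McFarland, final 5 × 10⁵ CFU/mL. Incubation at 35°C for 18–20 h. MIC taken as the lowest concentration giving complete inhibition of visible growth; three experiments.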

Klebsiella pneumoniae = assay: Antibacterial activity against measured after Klebsiella pneumoniae ATCC 4352 measured after 18 to 20 hrs by microbroth dilution method; type: functional; summary of the method: as §1
Salmonella typhimurium = assay: Antibacterial activity against Salmonella typhimurium ATCC 14028 measured after 18 to 20 hrs by microbroth dilution method; type: functional, Salmonella enterica subsp. enterica serovar Typhimurium; conditions: Salmonella enterica; summary of the method: as §1
Staphylococcus aureus [1] = assay: Antibacterial activity against Staphylococcus aureus ATCC 11632 after 18 to 20 hrs by microbroth dilution method; type: functional; summary of the method: as §1
Candida albicans = assay: Antifungal activity against Candida albicans ATCC 7754 after 72 hrs by agar dilution method; type: functional; conditions: ATCC 7754, 72 h
Summary of the method: (§2)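 Agar dilution on Sabouraud dextrose agar, with compounds at […] to 0.78 μM in twofold steps. Fungal suspensions at 10 CFU/mL as printed were applied to the compound-containing plates. Incubation at 35°C; MIC read after 72 h. Three experiments.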

Staphylococcus aureus [2] = assay: Antibacterial activity against Staphylococcus aureus MRSA198 clinical isolate-3 measured after 18 to 20 hrs by microbroth dilution method; type: functional; conditions: MRSA198 isolate-3
Escherichia coli = assay: Antibacterial activity against Escherichia coli ATCC 25922 measured after 18 to 20 hrs by microbroth dilution method; type: functional; summary of the method: as §1
Aspergillus flavus = assay: Antifungal activity against Aspergillus flavus ATCC 204304 measured after 72 hrs by agar dilution method; type: functional; conditions: ATCC 204304, 72 h; summary of the method: as §2
[3] = system: Staphylococcus epidermidis; assay: Antibacterial activity against Staphylococcus epidermidis ATCC 12228 after 18 to 20 hrs by microbroth dilution method; type: functional; summary of the method: as §1
Saccharomyces cerevisiae = assay: Antifungal activity against Saccharomyces cerevisiae SH 20 after 72 hrs by agar dilution method; type: functional; conditions: SH 20, 72 h; summary of the method: as §2
Pseudomonas aeruginosa = assay: Antibacterial activity against Pseudomonas aeruginosa […] measured after 18 to 20 hrs by microbroth dilution method; type: functional; summary of the method: as §1
Aspergillus niger = assay: Antifungal activity against Aspergillus niger ATCC 439 measured after 72 hrs by agar dilution method; type: functional; conditions: ATCC 439, 72 h; summary of the method: as §2
[4] = Cytotoxicity against mouse RAW264.7 cells assessed as growth inhibition at 50 ug/mL after 120 hrs by MTT assay relative to control; type: cell-based; conditions: read-out: GI
Summary of the method: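 RAW 264.7 mouse macrophages were seeded at 25,000 cells/well and left to attach overnight. Compound in DMSO was added from a 200× concentrate, in duplicate wells, to a 50 μg/mL test level; DMSO served as control. Exposure 120 h at 37°C in 5% CO₂. MTT (4 mg/mL in PBS) was added for 4 h, formazan dissolved in DMSO, and absorbance read at 560 nm. Viability expressed as % of untreated cells, mean ± SE of at least three independent experiments.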

Staphylococcus aureus [5] = assay: Antibacterial activity against Staphylococcus aureus MRSA198 clinical isolate-2 measured after 18 to 20 hrs by microbroth dilution method; type: functional; conditions: MRSA198 isolate-2
Staphylococcus aureus [6] = assay: Antibacterial activity against Staphylococcus aureus MRSA198 clinical isolate-1 measured after 18 to 20 hrs by microbroth dilution method; type: functional; conditions: MRSA198 isolate-1

| Structure (SMILES) | MIC (Bacillus subtilis) | MIC (Klebsiella pneumoniae) | MIC (Salmonella typhimurium) | MIC (Staphylococcus aureus [1]) | MIC (Candida albicans) | MIC (Staphylococcus aureus [2]) | MIC (Escherichia coli) | MIC (Aspergillus flavus) | MIC [3] | MIC (Saccharomyces cerevisiae) | MIC (Pseudomonas aeruginosa) | MIC (Aspergillus niger) | inhibition at 120 h, 50 ug/mL [4] | MIC (Staphylococcus aureus [5]) | MIC (Staphylococcus aureus [6]) |
| --- | --- | --- | --- | --- | --- | --- | --- | --- | --- | --- | --- | --- | --- | --- | --- |
| COc1cccc(C2C(C#N)=C(N)Oc3cc(OCc4cn([C@@H]5O[C@H](COC(C)=O)[C@@H](OC(C)=O)[C@H](OC(C)=O)[C@H]5OC(C)=O)nn4)ccc32)c1 (some centres not stated) | 200 µM (≈ 141 µg/mL) | 6.25 µM (≈ 4.41 µg/mL) | 100 µM (≈ 70.6 µg/mL) | 400 µM (≈ 282 µg/mL) | 400 µM (≈ 282 µg/mL) | 400 µM (≈ 282 µg/mL) | 200 µM (≈ 141 µg/mL) | 1.56 µM (≈ 1.1 µg/mL) | 100 µM (≈ 70.6 µg/mL) | 25 µM (≈ 17.6 µg/mL) | 400 µM (≈ 282 µg/mL) | 400 µM (≈ 282 µg/mL) | 25.1% |  |  |
| CC(=O)OC[C@H]1O[C@@H](n2cc(COc3ccc4c(c3)OC(N)=C(C#N)C4c3ccccc3[N+](=O)[O-])nn2)[C@H](OC(C)=O)[C@@H](OC(C)=O)[C@@H]1OC(C)=O (some centres not stated) | 100 µM (≈ 72.1 µg/mL) | 400 µM (≈ 288 µg/mL) |  | 6.25 µM (≈ 4.5 µg/mL) | 50 µM (≈ 36 µg/mL) | 3.12 µM (≈ 2.25 µg/mL) | 50 µM (≈ 36 µg/mL) | 6.25 µM (≈ 4.5 µg/mL) | 12.5 µM (≈ 9.01 µg/mL) |  | 400 µM (≈ 288 µg/mL) | 400 µM (≈ 288 µg/mL) | 15.4% | 1.56 µM (≈ 1.12 µg/mL) | 6.25 µM (≈ 4.5 µg/mL) |
| COc1cc(OC)cc(C2C(C#N)=C(N)Oc3cc(OCc4cn([C@@H]5O[C@H](COC(C)=O)[C@@H](OC(C)=O)[C@H](OC(C)=O)[C@H]5OC(C)=O)nn4)ccc32)c1 (some centres not stated) | 50 µM (≈ 36.8 µg/mL) | 100 µM (≈ 73.6 µg/mL) | 50 µM (≈ 36.8 µg/mL) | 100 µM (≈ 73.6 µg/mL) | 25 µM (≈ 18.4 µg/mL) | 200 µM (≈ 147 µg/mL) | 100 µM (≈ 73.6 µg/mL) | 50 µM (≈ 36.8 µg/mL) | 3.12 µM (≈ 2.3 µg/mL) | 6.25 µM (≈ 4.6 µg/mL) |  | 100 µM (≈ 73.6 µg/mL) | 19.5% | 400 µM (≈ 294 µg/mL) | 400 µM (≈ 294 µg/mL) |
| COc1ccc(C2C(C#N)=C(N)Oc3cc(OCc4cn([C@@H]5O[C@H](COC(C)=O)[C@@H](OC(C)=O)[C@H](OC(C)=O)[C@H]5OC(C)=O)nn4)ccc32)c(OC)c1 (some centres not stated) | 50 µM (≈ 36.8 µg/mL) | 12.5 µM (≈ 9.2 µg/mL) | 50 µM (≈ 36.8 µg/mL) | 1.56 µM (≈ 1.15 µg/mL) | 12.5 µM (≈ 9.2 µg/mL) | 6.25 µM (≈ 4.6 µg/mL) |  |  | 25 µM (≈ 18.4 µg/mL) | 50 µM (≈ 36.8 µg/mL) |  | 400 µM (≈ 294 µg/mL) | 12.4% | 1.56 µM (≈ 1.15 µg/mL) | 1.56 µM (≈ 1.15 µg/mL) |
| CC(=O)OC[C@H]1O[C@@H](n2cc(COc3ccc4c(c3)OC(N)=C(C#N)C4c3ccc(N(C)C)cc3)nn2)[C@H](OC(C)=O)[C@@H](OC(C)=O)[C@@H]1OC(C)=O (some centres not stated) | 100 µM (≈ 71.9 µg/mL) |  | 50 µM (≈ 35.9 µg/mL) | 100 µM (≈ 71.9 µg/mL) | 12.5 µM (≈ 8.98 µg/mL) | 200 µM (≈ 144 µg/mL) | 12.5 µM (≈ 8.98 µg/mL) | 12.5 µM (≈ 8.98 µg/mL) |  | 100 µM (≈ 71.9 µg/mL) | 1.56 µM (≈ 1.12 µg/mL) |  | 19.6% | 400 µM (≈ 287 µg/mL) | 400 µM (≈ 287 µg/mL) |
| O=C(O)c1cn(C2CC2)c2cc(N3CCNCC3)c(F)cc2c1=O [CIPROFLOXACIN] | 3.12 µM (≈ 1.03 µg/mL) | 1.56 µM (≈ 0.517 µg/mL) | 1.56 µM (≈ 0.517 µg/mL) | 3.12 µM (≈ 1.03 µg/mL) |  |  | 1.56 µM (≈ 0.517 µg/mL) |  | 3.12 µM (≈ 1.03 µg/mL) |  | 1.56 µM (≈ 0.517 µg/mL) |  |  |  |  |
| COc1cccc(OC)c1C(=O)N[C@@H]1C(=O)N2[C@@H]1SC(C)(C)[C@@H]2C(=O)O [METHICILLIN] | 400 µM (≈ 152 µg/mL) | 400 µM (≈ 152 µg/mL) | 400 µM (≈ 152 µg/mL) | 400 µM (≈ 152 µg/mL) |  |  | 400 µM (≈ 152 µg/mL) |  | 400 µM (≈ 152 µg/mL) |  | 400 µM (≈ 152 µg/mL) |  |  |  |  |
| Clc1ccc(COC(Cn2ccnc2)c2ccc(Cl)cc2Cl)c(Cl)c1 (configuration not stated) [MICONAZOLE] |  |  |  |  | 3.12 µM (≈ 1.3 µg/mL) |  |  | 1.56 µM (≈ 0.649 µg/mL) |  | 3.12 µM (≈ 1.3 µg/mL) |  | 1.56 µM (≈ 0.649 µg/mL) |  |  |  |
| CN[C@H](CC(C)C)C(=O)N[C@H]1C(=O)N[C@@H](CC(N)=O)C(=O)N[C@H]2C(=O)N[C@H]3C(=O)N[C@H](C(=O)N[C@H](C(=O)O)c4cc(O)cc(O)c4-c4cc3ccc4O)[C@H](O)c3ccc(c(Cl)c3)Oc3cc2cc(c3O[C@@H]2O[C@H](CO)[C@@H](O)[C@H](O)[C@H]2O[C@H]2C[C@](C)(N)[C@H](O)[C@H](C)O2)Oc2ccc(cc2Cl)[C@H]1O [VANCOMYCIN] | 0.78 µM (≈ 1.13 µg/mL) | 3.12 µM (≈ 4.52 µg/mL) | 3.12 µM (≈ 4.52 µg/mL) | 1.56 µM (≈ 2.26 µg/mL) |  | 1.56 µM (≈ 2.26 µg/mL) | 3.12 µM (≈ 4.52 µg/mL) |  | 3.12 µM (≈ 4.52 µg/mL) |  | 3.12 µM (≈ 4.52 µg/mL) |  |  | 1.56 µM (≈ 2.26 µg/mL) | 1.55 µM (≈ 2.25 µg/mL) |
